ROMK mod – modulates human ROMK potassium channel activity; P48048; Tet-inducible ROMK, thallium flux fluorescence; actives lie on both sides; B-score at 10 µM; 2% of 130,000 active;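 active = signal ratio slope over the read window, or its plate-corrected B-score, at least 3 SD from the plate mean, either direction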;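 also: B-score of the F/F0 ratio slope over 7 to 12 s after thallium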
Target sequence (P48048 whole entry, looked up): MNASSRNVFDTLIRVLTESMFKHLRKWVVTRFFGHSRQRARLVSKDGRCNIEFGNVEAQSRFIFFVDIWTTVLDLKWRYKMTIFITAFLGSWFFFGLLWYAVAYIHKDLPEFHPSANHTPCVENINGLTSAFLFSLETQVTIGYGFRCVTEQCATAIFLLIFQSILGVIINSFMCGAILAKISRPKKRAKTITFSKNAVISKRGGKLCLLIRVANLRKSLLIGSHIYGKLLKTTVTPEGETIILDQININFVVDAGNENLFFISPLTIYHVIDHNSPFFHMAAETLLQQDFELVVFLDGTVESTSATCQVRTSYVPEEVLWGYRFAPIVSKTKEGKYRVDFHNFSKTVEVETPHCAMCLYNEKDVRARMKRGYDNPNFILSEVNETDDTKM
PKD1 inh – blocks activity of human protein kinase D1. Q15139. PKD1 kinase fluorescence polarization assay. inhibition, % (concentration not given with the values). 0.056% of 200,000 active. AID 797; in the data active = inhibition above about 50%
Rad51 HR inh – Rad51 (human) homologous recombination inhibition; Q06609; inhibition, % at 10 µM; hRad51 DNA strand exchange, fluorescence dequenching; 0.085% of 200,000 active; AID 1385;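 active = inhibition above 40% at the single screening dose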;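 also: 0% = DMSO control wells and 100% = blanks with heterologous ssDNA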
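Material: human Rad51–ssDNA filaments; Probe or stimulus: labelled 47-mer dsDNA for strand exchange; Doses: single 10 µM dose; Incubation: 37 °C 15-min filament assembly, 30-min compound preincubation, 15-min exchange; Technique: FRET fluorescence dequenching, excitation 485 nm, emission 520 nm; Measure: Fluorescence-based percent inhibition, control- and blank-normalised; Benchmarks: plate control and blank wells.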
Cl transport mod – KCC2 (human) Cl- transport modulation; AID 1456; KCC2 cells, thallium flux FluoZin-2 fluorescence; B-score of Tl+ flux slope (higher = more flux/activation; lower = inhibition) at 10 µM; Q9H2X9; 2.2% of 190,000 active;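 active = thallium flux slope and its plate-corrected score both differing from the plate sample mean at a set confidence after two filtering rounds, in either direction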;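 also: slope of fluorescence scaled to starting intensity during 10 to 20 s after thallium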
ROMK retest – human ROMK channel modulation, retest confirmation. normalized thallium flux (F/F0 slope) at 10 µM. 54% of 3,000 active. shares compounds with ROMK mod. ROMK thallium flux, fluorescence ratio; hits give low values;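 active = Flux at 10 µM at least 3 SD below or above vehicle control mean in one or both replicates; inconclusive = no clear call, values can overlap the other calls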
An asterisk follows results filed as active; i = inactive; u = inconclusive; x = not tested or not shown. In the library only some 3% were active in any assay of this set; here they are far more common.

SMILES | ROMK mod | PKD1 inh | Rad51 HR inh | Cl transport mod | ROMK retest
CCn1c(/C=C/Nc2ccccc2)[n+](CC)c2cc(Cl)c(Cl)cc21 | -3.9* | 0 | 10 | -2.3 | 0.044*
COc1ccc(C(=O)C2CCCN(Cc3cccc4c3OCO4)C2)cc1OC (stereo not given) | -0.12 | 8 | 9 | -0.47 | x
N#Cc1nc(Cc2cccc3ccccc23)oc1NCc1ccc(F)cc1 | -0.095 | 0 | -3 | -2.8 | x
CN(C(=O)COC(=O)c1ccccc1C(=O)N1CCN(c2ccccc2)CC1)c1ccccc1 | 0.19 | 0 | 4 | 0.95 | x
CCOC(=O)Cn1nc(C(F)F)c(Br)c1C | 0.24 | -5 | 7 | x | x
CCOC(=O)C1CCCN(c2nc3ccccc3nc2C(C#N)C(=O)OC(C)COC)C1 (stereo not given) | -0.14 | -8 | 1 | -1.5 | 0.071
COc1ccc(-c2nnc(SCc3nnc(-c4ccccc4)o3)n2-c2ccccc2)cc1 | x | -12 | -1 | -1 | x
CCC(C)(C)C1CCc2c(sc(NC(=O)c3ccccc3C(=O)O)c2C#N)C1 (stereo not given) | x | x | 1 | 0.92 | 0.11*
O=C1C(CSCc2ccccc2)NC(=S)N1c1ccccc1 (stereo not given) | -0.058 | x | x | -0.15 | x
CC1=C(C(=O)OCC(Cl)(Cl)Cl)N2C(=O)C(NC(=O)Cc3ccccc3)C2SC1 (stereo not given) | -3.1* | -6 | 11 | -2.2 | 0.061*
OC(CNCc1ccc(Cl)cc1)C(F)(F)F (stereo not given) | 0.65 | -3 | 7 | 0.45 | x
Cc1ccccc1NC(=O)CS(=O)(=O)c1cn(CC(=O)N2CCOCC2)c2ccccc12 | 2* | 6 | 3 | 0.13 | 0.073
COC(=O)c1ccc(NC(=S)NN2CCCCC2c2cccnc2)cc1 (stereo not given) | x | x | 19 | -0.9 | x
Cc1c(C(=O)O)oc2ccc(S(=O)(=O)NCc3ccc4c(c3)OCO4)cc12 | x | 0 | x | 0.44 | 0.075
CN(O)/C=N/C(=S)Nc1ccc(Cl)cc1Cl | 2.4* | 0 | -4 | 1.2 | 0.08
CC(C)(C)C1CCc2c(sc(NC(=O)C3CC=CCC3C(=O)O)c2C#N)C1 (stereo not given) | -3.5* | -3 | 0 | 0.8 | u
O=C(N/N=C\c1c(O)ccc2ccccc12)c1ccc(S(=O)(=O)N2CCCCC2)cc1 | -3.8* | -11 | i | i | 0.051*
CCC1(C)OC(=O)NN(c2ccc(C)cc2)C1(C)O (stereo not given) | x | -3 | 1 | 0.12 | x
CCOC(=O)CCCc1ccc(/C(C)=N/NC(N)=S)cc1 | -1.2 | x | 2 | 0.99 | x
COc1cc(NC(=O)CCNS(=O)(=O)c2ccc3c(c2)CCC(=O)N3)cc(OC)c1 | 1 | -6 | x | -0.34 | x
O=C1CN(C(=O)c2cc3ccccc3oc2=O)C(c2ccc(F)cc2)c2cc(F)ccc2N1 (stereo not given) | 4* | -8 | x | -0.0083 | 0.075
Cc1ccc(SCCN)cc1C | -3* | -3 | x | 0.32 | 0.068*
O=C(Nc1nc2n(n1)C(c1ccccc1)C=C(c1ccccc1)N2)c1ccco1 (stereo not given) | x | 10 | -5 | -1.1 | 0.066*
COc1ccc(CN2C(=O)/C(=C/c3ccc(-c4ccc(Cl)c(C(=O)O)c4)o3)SC2=S)cc1 | -0.31 | 2 | i | -1.8 | x
CCOC(=O)C1(C)C=C(Nc2ccc(NC(C)=O)cc2)C(=O)N1c1ccc(NC(C)=O)cc1 (stereo not given) | x | x | 0 | 1.3 | x
SMILES | ROMK mod | PKD1 inh | Rad51 HR inh | Cl transport mod | ROMK retest
COc1ccc(Nc2nnc(C)c(=O)[nH]2)c(OC)c1 | -1 | x | 23 | 0.099 | x
COc1ccc(-c2cc(C(=O)Nc3cc(S(=O)(=O)N4CCOCC4)ccc3N3CCOCC3)c3ccccc3n2)cc1 | 1.8* | 3 | 5 | -1.3 | 0.065*
CC(=O)NC(CSC(CC(=O)c1ccco1)c1ccc(C)cc1)C(=O)O (stereo not given) | -0.15 | -3 | 4 | -0.5 | x
S=c1[nH]nc(-c2cccnc2)n1/N=C/c1cccs1 | 0.56 | -2 | -1 | 0.068 | x
CCOC(=O)c1sc(NC(=O)CSc2n[nH]c(CC(C)C)n2)nc1C | -1.5 | 0 | 3 | 0.27 | x
COc1ccccc1CN1[C@@H](CC(=O)O)c2cc(F)ccc2S1(=O)=O | x | x | -2 | x | x
CCn1c(SCc2nc(-c3cccs3)no2)nnc1-c1c[nH]c2ccccc12 | x | -6 | 3 | -0.82 | 0.057*
Cc1nc2cc(F)ccc2n1C1CCN(C(=O)c2c(F)cccc2F)CC1 | -0.12 | -6 | -12 | 0.36 | x
CC(/C=C1\SC(=S)N(NS(=O)(=O)c2ccccc2)C1=O)=C\c1ccccc1 | x | x | -11 | 4.2 | x
O=C(c1cccc(C(F)(F)F)c1)N1CCC(O)(CS(=O)(=O)Cc2ccc(Cl)cc2)CC1 | x | -5 | -7 | -2.1 | 0.075
C=CCn1c(-c2cccc3ccccc23)n[nH]c1=S | -1 | -8 | -2 | 1.2 | x
O=C1CCCc2c1nc(-c1ccc([N+](=O)[O-])cc1)n2O | -0.5 | x | -15 | 0.65 | x
Cc1ccc(C2CC(c3cccs3)=NN2C(=O)c2ccco2)o1 (stereo not given) | -5.5* | 2 | -1 | -0.47 | u
COc1ccc(C(=O)n2nc(C)cc2Nc2ccccc2)cc1 | 1.8* | 3 | -1 | -0.3 | u
COc1ccc(C(CNC(=O)c2cc3ccccc3cc2OC)N2CCCC2)cc1 (stereo not given) | -3.1* | 1 | x | 0.88 | 0.062*
O=C(/C=C/c1c(Cl)cccc1Cl)NCc1ccco1 | 1.7* | -1 | 1 | -0.7 | 0.079
CCC(=O)N1CCc2cc(S(=O)(=O)N3CCN(c4ccccn4)CC3)ccc21 | 3.6* | -6 | -3 | -0.67 | 0.09
O=C(c1ccccc1)c1ccccc1C(=O)c1ccccc1 | x | x | -3 | -0.78 | x
C=CCOC(=O)/C(=C\C=C\c1ccccc1)NC(=O)c1ccccc1 | -0.2 | 0 | -1 | -3.7 | x
O=C(CCS(=O)(=O)c1cccs1)Nc1ccc(C(=O)NC2CCN(Cc3ccccc3)CC2)cc1 | -0.21 | -5 | 1 | 0.61 | x
Cc1nn(Cc2ccccc2)c2c1C(c1ccc(Cl)cc1)C(C#N)=C(N)O2 (stereo not given) | -2.9* | 2 | -4 | -2.8 | 0.059*
Cc1ccc(S(=O)(=O)NC(C)C(=O)NC2CCCCCC2)cc1 (stereo not given) | 0.0046 | -5 | 7 | 0.0074 | x
Cc1cc(C)c2nc(NCCCNC(=S)NCCCN(C)C)c(C#N)cc2c1 | -2.8 | -2 | 7 | -1.9 | x
O=C(Cn1cncn1)c1ccc(F)cc1F | x | 2 | 6 | -0.2 | x
Clc1ccc(CN2C3=NCCN3c3ccccc32)cc1Cl | -2.8* | -6 | -3 | -0.16 | 0.06*
SMILES | ROMK mod | PKD1 inh | Rad51 HR inh | Cl transport mod | ROMK retest
Clc1ccc(CSc2nnc(-c3cccnc3)n2Cc2ccco2)c(Cl)c1 | -2.4* | 11 | -5 | x | u
N#CCCn1cc(C(=O)N2CCOCC2)c(-c2ccc3c(c2)OCCO3)n1 | -0.17 | 5 | 4 | 0.28 | x
COc1ccc(OC)c2sc(NNC(=O)C3COc4ccccc4O3)nc12 (stereo not given) | 0.63 | -1 | 3 | x | x
Cc1ccc(S(=O)(=O)N2CCCCC2)cc1NC(=O)COC(=O)Cc1cccc(C(F)(F)F)c1 | -4* | -8 | x | -0.012 | 0.063*
COc1ccc(NC(=O)/C(C#N)=C/c2ccc(Sc3nncn3C)c([N+](=O)[O-])c2)cc1 | -6.5* | -1 | x | x | 0.036*
CCC1CCCCN1C(=O)CSc1nc2ccsc2c(=O)n1Cc1ccccc1 (stereo not given) | -3.1* | -2 | -4 | -1.3 | 0.059*
COc1nc(N/N=C/c2ccc(-c3ccccc3[N+](=O)[O-])o2)nc(N2CCOCC2)n1 | -1.2 | 2 | -1 | 0.0079 | x
OC1CCN(C(=S)NCCc2ccccc2)CC1 | 1.3 | -7 | 2 | -0.57 | x

Compound activity deposited in PubChem BioAssay by several laboratories.
